Reference: ChEMBL document CHEMBL1212776, “Novel ambler class A carbapenem-hydrolyzing beta-lactamase from a Pseudomonas fluorescens isolate from the Seine River, Paris, France” (Antimicrob Agents Chemother, 2010)
Values after ≈ are worked out from the molar mass of the structure shown.

Columns and labels:
Pseudomonas fluorescens [1] = assay: Antimicrobial activity against Pseudomonas fluorescens isolate PF-1 expressing beta-lactamase BIC-1 by Etest; format: functional
In short: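 MIC for isolate PF-1 by Etest, interpreted per CLSI recommendations. Cultures grown in Trypticase soy broth, 37°C, 18 h.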

Escherichia coli [2] = assay: Antimicrobial activity against Escherichia coli DH10B harbouring recombinant plasmid pSau1 expressing beta-lactamase BIC-1 from Pseudomonas fluorescens PF-1 by Etest; format: functional
Escherichia coli [3] = assay: Antimicrobial activity against Escherichia coli DH10B by Etest; format: functional
In short: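 MIC by Etest, interpreted per CLSI recommendations. Reference strain E. coli DH10B without recombinant plasmid; cultures grown in Trypticase soy broth at 37°C for 18 h.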

Pseudomonas fluorescens [4] = assay: Activity at Pseudomonas fluorescens PF-1 beta-lactamase BIC-1 expressed in Escherichia coli DH10B carrying pSau1
Pseudomonas fluorescens [5] = assay: Antimicrobial activity against Pseudomonas fluorescens isolate PF-1 expressing beta-lactamase BIC-1 by Etest in presence of 4 ug/ml of clavulanic acid; format: functional
In short: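 MIC for isolate PF-1 by Etest, with clavulanic acid held at a fixed 4 μg/ml and the β-lactam varied. Interpreted per CLSI recommendations.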

Escherichia coli [6] = assay: Antimicrobial activity against Escherichia coli DH10B harbouring recombinant plasmid pSau1 expressing beta-lactamase BIC-1 from Pseudomonas fluorescens PF-1 by Etest in presence of 4 ug/ml of clavulanic acid; format: functional
Escherichia coli [7] = assay: Antimicrobial activity against Escherichia coli DH10B by Etest in presence of 4 ug/ml of clavulanic acid; format: functional
In short: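 Etest MIC with clavulanic acid held at a fixed 4 μg/ml alongside the β-lactam, read per CLSI recommendations. Strain E. coli DH10B; cultures grown in TS broth at 37°C for 18 h.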

[8] = Inhibition of Pseudomonas fluorescens PF-1 beta-lactamase BIC-1 expressed in Escherichia coli DH10B carrying pSau1
In short: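 BIC-1 purified from E. coli DH10B(pSau1) lysate by S-Sepharose flowthrough, then Q-Sepharose with a 0–500 mM NaCl gradient. Enzyme preincubated with varied inhibitor (clavulanate, tazobactam or sulbactam) for 3 min at 30°C. Then 100 μM benzylpenicillin added. IC50 is the inhibitor concentration halving the hydrolysis rate.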

[9] = molecular target: Carbapenem-hydrolyzing beta-lactamase KPC (Klebsiella pneumoniae, UniProt Q9F663); assay: Inhibition of carbapenem-resistant Klebsiella pneumoniae carbepenem-hydrolyzing beta-lactamase KPC-1
Sequence of Carbapenem-hydrolyzing beta-lactamase KPC (Q9F663 whole entry): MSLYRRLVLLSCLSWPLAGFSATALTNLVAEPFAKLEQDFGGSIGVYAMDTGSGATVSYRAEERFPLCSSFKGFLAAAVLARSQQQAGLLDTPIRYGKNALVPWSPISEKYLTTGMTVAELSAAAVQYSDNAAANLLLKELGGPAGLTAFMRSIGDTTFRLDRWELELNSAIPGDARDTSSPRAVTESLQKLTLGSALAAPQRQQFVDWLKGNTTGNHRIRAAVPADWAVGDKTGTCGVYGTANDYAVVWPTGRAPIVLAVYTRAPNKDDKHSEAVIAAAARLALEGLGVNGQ

[10] = substrate: CC(=O)OCC1=C(C(=O)O)N2C(=O)[C@@H](NC(=O)Cc3cccs3)[C@H]2SC1; assay: (§1) Ratio of Kcat to Km of Pseudomonas fluorescens PF-1 beta-lactamase BIC-1 expressed in Escherichia coli DH10B using nitrocefin hydrolysis
In short: (§2)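 Cells from overnight 37°C TS broth culture with amoxicillin and kanamycin were sonicated. Enzyme purified by S-Sepharose (malonate pH 6.1), then Q-Sepharose (bis-Tris pH 7.2, 0–500 mM NaCl gradient), and dialyzed into 50 mM sodium phosphate pH 7. kcat and Km measured on the purified enzyme. Values are means of three independent experiments; SD within 10%.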

[11] = substrate: CC1(C)S[C@@H]2[C@H](NC(=O)Cc3ccccc3)C(=O)N2[C@H]1C(=O)O; assay: as §1; in short: as §2
[12] = substrate: CC1(C)S[C@@H]2[C@H](NC(=O)[C@H](C(=O)O)c3ccsc3)C(=O)N2[C@H]1C(=O)O; assay: as §1; in short: as §2
[13] = substrate: CC1(C)S[C@@H]2[C@H](NC(=O)[C@H](N)c3ccccc3)C(=O)N2[C@H]1C(=O)O; assay: as §1; in short: as §2
[14] = substrate: CCN1CCN(C(=O)N[C@@H](C(=O)N[C@@H]2C(=O)N3[C@@H]2SC(C)(C)[C@@H]3C(=O)O)c2ccccc2)C(=O)C1=O; assay: as §1; in short: as §2
[15] = substrate: CO/N=C(\C(=O)N[C@@H]1C(=O)N2C(C(=O)O)=C(COC(C)=O)CS[C@H]12)c1csc(N)n1; assay: as §1; in short: as §2
[16] = substrate: CO/N=C(\C(=O)N[C@@H]1C(=O)N2C(C(=O)O)=C(COC(N)=O)CS[C@H]12)c1ccco1; assay: as §1; in short: as §2
[17] = substrate: CO[C@@]1(NC(=O)C(C(=O)O)c2ccc(O)cc2)C(=O)N2C(C(=O)O)=C(CSc3nnnn3C)CO[C@@H]21; assay: as §1; in short: as §2
[18] = substrate: CO[C@@]1(NC(=O)Cc2cccs2)C(=O)N2C(C(=O)O)=C(COC(N)=O)CS[C@@H]21; assay: as §1; in short: as §2
[19] = substrate: C[C@@H](O)[C@H]1C(=O)N2C(C(=O)O)=C(SCCNC=N)C[C@H]12; assay: as §1; in short: as §2
[20] = substrate: C[C@@H](O)[C@H]1C(=O)N2C(C(=O)O)=C(S[C@@H]3CN[C@H](C(=O)N(C)C)C3)[C@H](C)[C@H]12; assay: as §1; in short: as §2
[21] = substrate: C[C@@H](O)[C@H]1C(=O)N2C(C(=O)O)=C(S[C@@H]3CN[C@H](C(=O)Nc4cccc(C(=O)O)c4)C3)[C@H](C)[C@H]12; assay: as §1; in short: as §2
[22] = substrate: C[C@H]1[C@H](NC(=O)/C(=N\OC(C)(C)C(=O)O)c2csc(N)n2)C(=O)N1S(=O)(=O)O; assay: as §1; in short: as §2
[23] = substrate: Cc1onc(-c2ccccc2)c1C(=O)N[C@@H]1C(=O)N2[C@@H]1SC(C)(C)[C@@H]2C(=O)O; assay: as §1; in short: as §2
[24] = substrate: O=C(Cc1cccs1)N[C@@H]1C(=O)N2C(C(=O)[O-])=C(C[n+]3ccccc3)CS[C@H]12; assay: as §1; in short: as §2

Row | Molecule | MIC (Pseudomonas fluorescens [1]) [µg/mL] | MIC (Escherichia coli [2]) [µg/mL] | MIC (Escherichia coli [3]) [µg/mL] | Km (Pseudomonas fluorescens [4]) [µM] | kcat (Pseudomonas fluorescens [4]) [s⁻¹] | also measured
1 | C[C@@H](O)[C@H]1C(=O)N2C(C(=O)O)=C(S[C@@H]3CN[C@H](C(=O)Nc4cccc(C(=O)O)c4)C3)[C@H](C)[C@H]12 | > 16 | 0.25 | 0.12 (≈ 0.252 µM) | 10 | 2 | –
2 | CO/N=C(\C(=O)N[C@@H]1C(=O)N2C(C(=O)[O-])=C(C[N+]3(C)CCCC3)CS[C@H]12)c1csc(N)n1 | > 16 | 0.12 | – | – | – | –
3 | CC1(C)S[C@@H]2[C@H](NC(=O)Cc3ccccc3)C(=O)N2[C@H]1C(=O)O | – | – | – | 48 | 31 | –
4 | CC1(C)S[C@@H]2[C@H](NC(=O)[C@H](N)c3ccccc3)C(=O)N2[C@H]1C(=O)O | – | – | – | 1150 | 185 | –
5 | Cc1onc(-c2ccccc2)c1C(=O)N[C@@H]1C(=O)N2[C@@H]1SC(C)(C)[C@@H]2C(=O)O | – | – | – | 110 | 15 | –
6 | O=C(Cc1cccs1)N[C@@H]1C(=O)N2C(C(=O)[O-])=C(C[n+]3ccccc3)CS[C@H]12 | – | – | – | 770 | 170 | –
7 | CC1(C)S[C@@H]2[C@H](NC(=O)[C@H](N)c3ccc(O)cc3)C(=O)N2[C@H]1C(=O)O [AMOXICILLIN] | > 256 | > 256 | 4 (≈ 10.9 µM) | – | – | MIC (Pseudomonas fluorescens [5]): > 256 µg/mL; MIC (Escherichia coli [6]): 16 µg/mL; MIC (Escherichia coli [7]): 4 µg/mL
8 | C[C@H]1[C@H](NC(=O)/C(=N\OC(C)(C)C(=O)O)c2csc(N)n2)C(=O)N1S(=O)(=O)O [AZTREONAM] | > 256 | 16 | – | > 1000 | 35 | –
9 | CO/N=C(\C(=O)N[C@@H]1C(=O)N2C(C(=O)O)=C(COC(C)=O)CS[C@H]12)c1csc(N)n1 [CEFOTAXIME] | > 32 | 0.5 | 0.12 (≈ 0.263 µM) | 2200 | 20 | –
10 | CO[C@@]1(NC(=O)Cc2cccs2)C(=O)N2C(C(=O)O)=C(COC(N)=O)CS[C@@H]21 [CEFOXITIN] | > 256 | 4 | 1 (≈ 2.34 µM) | 825 | 1 | –
11 | CC(C)(O/N=C(\C(=O)N[C@@H]1C(=O)N2C(C(=O)[O-])=C(C[n+]3ccccc3)CS[C@H]12)c1csc(N)n1)C(=O)O [CEFTAZIDIME] | 2 (≈ 3.66 µM) | 0.5 | 0.5 (≈ 0.915 µM) | – | – | –
12 | CO/N=C(\C(=O)N[C@@H]1C(=O)N2C(C(=O)O)=C(COC(N)=O)CS[C@H]12)c1ccco1 [CEFUROXIME] | > 256 | 16 | 0.5 (≈ 1.18 µM) | > 1000 | 9 | –
13 | CC(=O)OCC1=C(C(=O)O)N2C(=O)[C@@H](NC(=O)Cc3cccs3)[C@H]2SC1 [CEPHALOTHIN] | > 256 | 128 | 2 (≈ 5.04 µM) | 550 | 250 | –
14 | O=C(O)[C@H]1/C(=C/CO)O[C@@H]2CC(=O)N21 [CLAVULANIC ACID] | – | – | – | – | – | IC50 [8]: 30 µM; IC50 [9]: 10.5 µM
15 | C[C@@H](O)[C@H]1C(=O)N2C(C(=O)O)=C(SCCNC=N)C[C@H]12 [IMIPENEM ANHYDROUS] | > 16 | – | – | 300 | 50 | MIC (Pseudomonas fluorescens [5]): > 16 µg/mL; MIC (Escherichia coli [7]): 0.12 µg/mL
16 | C[C@@H](O)[C@H]1C(=O)N2C(C(=O)O)=C(S[C@@H]3CN[C@H](C(=O)N(C)C)C3)[C@H](C)[C@H]12 [MEROPENEM] | > 16 | 0.25 | 0.12 (≈ 0.313 µM) | 12 | 1 | –
17 | CO[C@@]1(NC(=O)C(C(=O)O)c2ccc(O)cc2)C(=O)N2C(C(=O)O)=C(CSc3nnnn3C)CO[C@@H]21 (some centres undefined) [MOXALACTAM] | > 256 | 0.12 | 0.12 (≈ 0.231 µM) | 1700 | 3 | –
18 | CCN1CCN(C(=O)N[C@@H](C(=O)N[C@@H]2C(=O)N3[C@@H]2SC(C)(C)[C@@H]3C(=O)O)c2ccccc2)C(=O)C1=O [PIPERACILLIN] | 4 (≈ 7.73 µM) | 256 | 1 (≈ 1.93 µM) | 175 | 40 | –
19 | C[C@]1(Cn2ccnn2)[C@H](C(=O)O)N2C(=O)C[C@H]2S1(=O)=O [TAZOBACTAM] | – | – | – | – | – | IC50 [8]: 6.5 µM
20 | CC1(C)S[C@@H]2[C@H](NC(=O)[C@H](C(=O)O)c3ccsc3)C(=O)N2[C@H]1C(=O)O [TICARCILLIN] | > 256 | > 256 | 4 (≈ 10.4 µM) | 250 | 15 | MIC (Pseudomonas fluorescens [5]): > 256 µg/mL; MIC (Escherichia coli [6]): 128 µg/mL; MIC (Escherichia coli [7]): 4 µg/mL
21 | Beta-lactamase (Pseudomonas fluorescens), D2WFL1 (protein) MARPSKLALSFSLLLPFLPFTSFAETWPQGDIARQKIVKLEKDFGGRIGVSAIDTGANRTFDFRADERFPLCSSFKGFLAGAVLSHSQQQEGLLEKRIDYKNRVMEPHSPISAQHSSTGMTVAQLAAAALQYSDNGATNLLLENVLGGPAGMTTFMRTLGDTTFRLDRWELELNSAIPGDDRDTSTPHAIARSLQKIALGEALQTAPRQQLVDWLIGNTTGGARIRAGVPVEWVVGDKTGTCGVYGTANDYAVIWPKTSAPIVLAIYTAKPNKEDKHSDAVIAEVTRAVLESFE | – | – | – | – | – | kcat/Km [10]: 500000 M⁻¹ s⁻¹; kcat/Km [11]: 660000 M⁻¹ s⁻¹; kcat/Km [12]: 60000 M⁻¹ s⁻¹; kcat/Km [13]: 160000 M⁻¹ s⁻¹; kcat/Km [14]: 210000 M⁻¹ s⁻¹; kcat/Km [15]: 9000 M⁻¹ s⁻¹; kcat/Km [16]: < 9000 M⁻¹ s⁻¹; kcat/Km [17]: 1000 M⁻¹ s⁻¹; kcat/Km [18]: 1000 M⁻¹ s⁻¹; kcat/Km [19]: 170000 M⁻¹ s⁻¹; kcat/Km [20]: 80000 M⁻¹ s⁻¹; kcat/Km [21]: 200000 M⁻¹ s⁻¹; kcat/Km [22]: < 35000 M⁻¹ s⁻¹; kcat/Km [23]: 100000 M⁻¹ s⁻¹; kcat/Km [24]: 220000 M⁻¹ s⁻¹
